Our source for the cytotoxicity values is ChEMBL document CHEMBL4513216, “Probing the Open Global Health Chemical Diversity Library for Multistage-Active Starting Points for Next-Generation Antimalarials” (ACS Infect Dis, 2020).

The nature of this data set: Toxicity liver stage against HepG2, at 10uM. In kind it is cell-based. Set-up: test concentration 10 uM, cell line HepG2-A16-CD81EGFP. To be noted: human, HepG2-A16-CD81EGFP cells; read-out: INHIBITION
The method, boiled down:
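Uninfected HepG2-A16-CD81EGFP cells, 3 × 10^3 per well, 1536-well, plated on prespotted compound at 10 μM final, parasite-free screening media added to match infected plates; puromycin 10 μM positive, DMSO 0.5% negative; run in parallel with 48 h PbLuc assay at 37 °C, 5% CO2; viability by CellTiter-Glo luminescence, normalized to controls.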

On to `COc1cccc(CN2CCC3(CC2)CCN(c2ncc(F)cn2)C3)c1`, for which the cytotoxicity at 10 µM turned out to be 1.42%.
`CNS(=O)(=O)CCCN1CCCC1c1noc(C2CC2)n1` (stereo not given): the cytotoxicity at 10 µM was -16.5%.
For `CCc1nsc(N2CCN(Cc3ccno3)CC2)n1`, the cytotoxicity at 10 µM is -8.95%.
As to `CN1CCO[C@H]2CN(C(=O)c3ccoc3)C[C@H]21`, the cytotoxicity at 10 µM was -80.6%.
With `Cc1cc(C)n(CCCNC(=O)C(C)NC(=O)CC2CCCCC2)n1` (stereo not given), the cytotoxicity at 10 µM was -1.06%.
For `CCn1cc(S(=O)(=O)N2CCN(S(=O)(=O)c3ccc(Br)s3)CC2)c(C)n1`, the cytotoxicity at 10 µM came to 4.64%.
Take `COCCN1C[C@@H]2[C@@H](OC)CCN(Cc3cccc(C)n3)[C@@H]2C1`: the cytotoxicity at 10 µM was -9.41%.
`CCc1nnc2n1CCN(CC(=O)N1CCc3ccccc3C1)C2`: the cytotoxicity at 10 µM was -7.83%.
Then `CCC(O)Cn1nc(-c2ccc(C(=O)O)cc2)cc1-c1ccc(F)cc1` (stereo not given), with 1.24%; and `CN(C)C1CCN(Cc2cnc(S(C)(=O)=O)n2CC2CCCCC2)C1` (stereo not given), with 0.83%; and `COCCC1COC2(CCN(C(=O)C3CCCC3)CC2)C1` (stereo not given), with 6.13%.
On to `Cc1cc(NC(=O)CN2CCn3c(nnc3-c3ccccc3)C2)no1`, for which the cytotoxicity at 10 µM is -2.38%.
Consider `Cc1cnn(CC2CCCN2Cc2nc3ccccc3n2C)c1` (stereo not given), for which the cytotoxicity at 10 µM was -14.5%.
As for `CC(NCC(=O)N(C)C1CC1)c1ccc(S(C)(=O)=O)c(F)c1` (stereo not given), the cytotoxicity at 10 µM worked out at 6.27%.
Then `CN(C)C(=O)CN1CC[C@H]2CN(C3CCOCC3)C[C@@H]2C1=O`, with -3.84%.
Then `Cc1ccc(-c2cc(CN3CCc4cncnc4C3)on2)cc1`, with 4.96%.
`O=C(Nc1cccc(N2CCN(CC3CC3)CC2)c1)C1CCCO1` (stereo not given): the cytotoxicity at 10 µM is -1.23%.
With `COc1ccc(CN(C)[C@@H]2COC[C@H]2c2ccc(F)cc2)cc1`, the cytotoxicity at 10 µM worked out at 10.9%.
Then `CN1CC2(CCN(Cc3cccnc3)CC2)c2cc(F)ccc21`, with 14%; and `COc1ccc(C(N)=O)cc1NCc1nc(-c2cccs2)oc1C`, with 1.83%.
Regarding `CCCOc1ccc(NC(=O)NCCC(=O)N(C)C)cc1Cl`, the cytotoxicity at 10 µM is -10.9%.
On to `CCCN1Cc2ccccc2CC1C(=O)NC` (stereo not given), for which the cytotoxicity at 10 µM was -5.74%.
`Cc1ccc(Cl)cc1-n1nnnc1C1(N2CCCC2)CCCCC1`: the cytotoxicity at 10 µM stood at 18.9%.
For the compound `COCc1noc(CN2CCCCC2CCc2cccs2)n1` (stereo not given), the cytotoxicity at 10 µM came out at 0.642%.
Turning to `O=C(c1ccco1)N1CC[C@H]2[C@H]1CC(=O)N2c1cccnc1`, the cytotoxicity at 10 µM was -95.8%.
Then `COc1cc(C)nc(N2CCN(C(=O)COC3CCCC3)CC2)n1`, with -3.78%; and `COCCOc1cccc(CNCc2ccc(-n3cncn3)nc2)c1`, with -11.8%; and `CN(C)C[C@H]1OC[C@@H]2CCN(C(=O)c3cccn3C)C[C@@H]21`, with -2.29%.
With `CC(C(=O)NCC1(c2c(F)cccc2F)CCCC1)S(C)(=O)=O` (stereo not given), the cytotoxicity at 10 µM came out at 8.14%.
Regarding `c1cncc(OCc2nnn3c2CN(Cc2ccsc2)CCC3)c1`, the cytotoxicity at 10 µM is -4.34%.
Then `O=C1NCCN(CC2CC2)C12CCN(Cc1ccc3c(c1)OCO3)CC2`, with -1.06%.
Turning to `Cc1ccc(S(=O)(=O)NCCNC(=O)c2cncnc2C)cc1`, the cytotoxicity at 10 µM was -1.51%.
For `CC1CCCCN1c1nc2c(c(=O)[nH]1)CCN(Cc1ccccc1F)C2` (stereo not given), the cytotoxicity at 10 µM was -4.39%.
Then `Cc1c[nH]c(CN(C)C(=O)c2ccc(CSc3nnc[nH]3)o2)n1`, with 1.12%; and `CN(C)C(=O)CN1C[C@H]2CCN(C(=O)C3CCCO3)CC[C@H]2S1(=O)=O` (stereo not given in full), with 20.6%.
With `COc1ccc2c(c1)ncn2C[C@]1(O)CCCN2CCCC[C@@H]21`, the cytotoxicity at 10 µM was -0.71%.
As to `Cc1cnn(CC(=O)N2CCC3(CCC(=O)N(C4CCCC4)C3)CC2)c1`, the cytotoxicity at 10 µM came to 3.03%.
Regarding `Cc1nc(C(C)C)ncc1C(=O)N1CCC(c2ccccc2C(=O)O)C1` (stereo not given), the cytotoxicity at 10 µM came out at 1.93%.
Consider `CC(C)CN1CC(c2nc(-c3ccsc3)c[nH]2)CC1=O` (stereo not given), for which the cytotoxicity at 10 µM is 6.65%.
Regarding `O=C(NS(=O)(=O)c1ccccc1)c1ccccc1F`, the cytotoxicity at 10 µM worked out at 11.4%.
Under `CNC(=O)c1cccc(C2CNCCN2C(=O)c2cccc(F)c2)c1` (stereo not given) stands -7.9%; under `Cc1cc(CN2CCC(C3CCN(CC(C)C)CC3)C2)[nH]n1` (stereo not given), -8.71%; under `CCNc1ncc(C(=O)N[C@H](C(N)=O)c2ccccc2)cn1`, 10.6%.
Consider `Cc1cnccc1CNCc1ccc(OC23CCCN(CC2)C3)cc1` (stereo not given), for which the cytotoxicity at 10 µM is -12.3%.
Turning to `CCSCC(C)NCc1ccccc1-n1ccnc1` (stereo not given), the cytotoxicity at 10 µM was 11.7%.
As for `CNc1cncc(C2CCCN2C(=O)Cn2ccnc2C)n1` (stereo not given), the cytotoxicity at 10 µM is -4.31%.
Then `CCc1nnc2n1CCN(C(=O)CCc1ccc(C)c(Cl)c1)C2`, with -4.01%; and `O=C1CCCc2occ(C(=O)N3CCCC4(CCNC4)C3)c21` (stereo not given), with 9.15%; and `O=C1NC2(CCN(Cc3ccsc3)CC2)CC1c1ccncc1` (stereo not given), with 4.93%.
In the case of `CC(C)c1ccc(OCCC(=O)N2CCC(CC(N)=O)CC2)cc1`, the cytotoxicity at 10 µM is -14%.
For `CCOCCCNC(=O)NC(C)c1ccc(-n2cncn2)cc1` (stereo not given), the cytotoxicity at 10 µM was determined as 3.31%.
Then `COc1ccc(F)c(CN2CCCC3(CCN(C(=O)CSC)C3)C2)c1` (stereo not given), with 0.15%.
Consider `Cc1oc(-c2ccccc2)nc1C(=O)NC1=NCCS1`, for which the cytotoxicity at 10 µM was found to be 1.85%.
For the compound `Cc1cc(CNc2ccc(C(F)(F)F)cc2)no1`, the cytotoxicity at 10 µM is -54%.
Then `CN(C)CCN1CCN(C)c2nc(-c3ccccc3)ncc2C1=O`, with -11.6%.
On to `CCOC(=O)[C@@H]1[C@@H](OC)C(=O)N(C)C12CCN(C(=O)C(CC)CC)CC2`, for which the cytotoxicity at 10 µM was -0.00815%.
`COCc1cccc(NC(C)C(=O)N(C)Cc2cccc(F)c2)c1` (stereo not given): the cytotoxicity at 10 µM was 12.2%.
Turning to `O=C(NCc1csc(Br)c1)c1ccncc1`, the cytotoxicity at 10 µM worked out at 4.38%.
`N#Cc1cccc(CNCCC(=O)N2CCc3sccc3C2)c1`: the cytotoxicity at 10 µM was found to be 1.04%.
As to `c1cc(CN2CCCC2c2noc(C3CC3)n2)on1` (stereo not given), the cytotoxicity at 10 µM was -0.628%.
Regarding `CCn1ccnc1CN1CCN(C(C)C(=O)N2CCCC2)CC1` (stereo not given), the cytotoxicity at 10 µM is -3.97%.
`Cc1ccc(CCNC(=O)Nc2cc(C(F)(F)F)c[nH]c2=O)o1`: the cytotoxicity at 10 µM is -11.9%.
Under `O=C(c1cnc(Nc2ccccc2)nc1)N1CCCC2(CCNC2)C1` (stereo not given) stands -6.57%.
In the case of `CCn1c(CC2CCN(C(=O)c3cc(C(C)C)n[nH]3)CC2)n[nH]c1=O`, the cytotoxicity at 10 µM is -44.4%.
Then `CN(Cc1cccnc1)Cc1cncc2c1CCN(c1ccccn1)C2`, with -108%.
Under `O=C(CC1CC1)N1Cc2nccn2CC(Cn2ncccc2=O)C1` (stereo not given) stands 7.04%; under `O=C(CN1CC(c2nc(-c3cccs3)no2)C1)NCC1CCCO1` (stereo not given), -1.47%.
Then `Cc1noc(C2CCC3(CCN(C(=O)c4cc(C5CC5)on4)CC3)O2)n1` (stereo not given), with 3.1%.
In the case of `c1csc(CCNc2nc(-c3ccncc3)nc3c2CCNCC3)c1`, the cytotoxicity at 10 µM is -165%.
Regarding `OC1(CNCCN2CCCc3ccccc32)CCNC1` (stereo not given), the cytotoxicity at 10 µM is 7.03%.
For the compound `O=C(Cc1ccsc1)N1C[C@@H]2CN(Cc3ccoc3)CCO[C@@H]2C1`, the cytotoxicity at 10 µM is -1.73%.
Consider `Cn1cc(C2=NOC(C(=O)NC3(c4cccc(F)c4)CCCC3)C2)cn1` (stereo not given), for which the cytotoxicity at 10 µM turned out to be 1.53%.
In the case of `CN1C(Cn2cccn2)C[C@@H]2CN(Cc3cccnc3)CC[C@@H]21` (stereo not given in full), the cytotoxicity at 10 µM was found to be 8.01%.
Then `Cn1cc(C(=O)Nc2ccc(CN3CCOCC3)cn2)cn1`, with 6.95%; and `O=C1CCCc2cc(S(=O)(=O)NCc3ccccn3)ccc2N1`, with 2.41%; and `Cc1cnn(CCNCC(=O)Nc2ccc(Br)cn2)c1`, with 1.9%.
On to `CCN1C(=O)C2(CCOCC2)c2cc(NC(=O)c3cccn3C)ccc21`, for which the cytotoxicity at 10 µM was -2.13%.
Then `C/C=C(\C)CN1C[C@H](NC(=O)CN2CCCC2=O)[C@@H](c2ccc(C)o2)C1`, with 10.8%; and `C[S+]([O-])c1cccc(NC(=O)N(CCC#N)Cc2ccccn2)c1` (stereo not given), with 10.6%; and `Cc1cc(C)n(CCCN(C)C(=O)[C@H]2CCCO2)n1`, with -13.2%.
Regarding `CCCNC(=O)COc1cc(C)c2c(C)nn(-c3ccccc3)c2n1`, the cytotoxicity at 10 µM was -0.295%.
Then `CC(C)N(C)CC(=O)Nc1nccn1Cc1ccccc1Cl`, with 0.0646%; and `CSCC1CCN(C(=O)Cn2ncc(N3CCCCC3)cc2=O)CC1`, with -3.95%.
As to `Cc1cc(NC(=O)N2CCCC2CN2CCOCC2)nn1C` (stereo not given), the cytotoxicity at 10 µM was 1.63%.
On to `O=C(C1CC2(CCNCC2)CN1)N1CCN(c2cccc(Cl)c2Cl)CC1` (stereo not given), for which the cytotoxicity at 10 µM was -13.9%.
Then `CCC(c1nc(C(C)C)nn1-c1ccccn1)n1cccn1` (stereo not given), with 5.66%; and `Cc1csc(CN2CC[C@H]3C[C@H](c4nnc(C)[nH]4)O[C@@H]3C2)n1`, with -19.6%; and `Cc1nnc(CN(C)CCOc2cccc(Cl)c2)o1`, with 12.8%.
Then `COCc1cc(CNC(=O)c2cccc3c2OCC3)n[nH]1`, with 8.97%.
As for `CCN1CC2(CCC1=O)CCN(c1ccc(C(C)=O)cn1)CC2`, the cytotoxicity at 10 µM is -8.63%.
Then `COCC(=O)Nc1cnc(N2CCN(c3ccccc3)CC2)nc1`, with -9.87%; and `CNc1cc2c(nn1)CCN(C(=O)c1ccc3c(c1)OCO3)C2`, with 6.85%.
`CC(=O)NCC(=O)N1CCc2[nH]c(-c3ccccc3)nc2C1`: the cytotoxicity at 10 µM is -0.591%.
For `Nc1ncncc1-c1noc([C@@H]2CCCN2CC2CC2)n1`, the cytotoxicity at 10 µM was -1.18%.
With `CCc1nc(CN2CCOC(CNc3cccnn3)C2)cs1` (stereo not given), the cytotoxicity at 10 µM was -11%.
